ChEMBL document CHEMBL4428026, “Discovery of New Monocarbonyl Ligustrazine-Curcumin Hybrids for Intervention of Drug-Sensitive and Drug-Resistant Lung Cancer” (J Med Chem, 2016)
pIC50: −log10 of the molar value. Calls of active or inactive are those of the source. The rule behind the calls is not given here.

What was measured:
A549/CDDP [1] = test: Decrease in P-gp expression in human A549/CDDP cells at 0.6 to 1.2 uM after 24 hrs by Western blot method; format: functional, cell-based
In short: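 A549/DDP cells were treated for 24 h with vehicle DMSO (0.1%, v/v) or 0.6 or 1.2 µM compound. Lysates were run on SDS-PAGE (7.5% gel, 20 µg/lane), blotted to PVDF and probed with anti-P-gp, with detection by ECL. P-gp was normalized to β-actin. Three independent experiments were run.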

A549 [2] = test: Induction of apoptosis in human A549 cells at 2.1 to 4.2 uM after 24 hrs by annexin V-FITC/propidium iodide staining-based flow cytometry; format: functional, cell-based
In short: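 Cells were seeded at 1 × 10^5/well and treated 24 h with DMSO (1%) or compound. They were then washed in PBS, stained with FITC-Annexin V and propidium iodide, and apoptotic fractions were quantified by flow cytometry.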

[3] = Acute toxicity in ICR mouse assessed as survival at 350 mg/kg, ip measured on day 14; format: organism-based; conditions: in vivo
In short: (§1)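 Male and female ICR mice (7 weeks), randomized, 10 per group, given one intraperitoneal dose at 200, 250, 300, 350, 400 or 450 mg/kg. Animals were watched for abnormal behaviour and deaths up to two weeks. Deaths were tallied at 1 h, 4 h, day 3 and days 4-14, with survival on day 14. LD50 was calculated with 95% confidence limits.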

A549 [4] = test: Induction of apoptosis in human A549 cells assessed as increase in Bax to Bcl2 ratio at 2.1 to 4.2 uM after 24 hrs by Western blot method; format: functional, cell-based
In short: (§2)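 Cells were plated at 1 × 10^6/well overnight, then treated 24 h with vehicle DMSO (0.1%, v/v) or compound (A549, 2.1 or 4.2 µM; A549/DDP, 0.6 or 1.2 µM). Lysis was at 4 °C. Lysates were run on SDS-PAGE (7.5% gel, 20 µg/lane) and immunoblotted with ECL detection; phospho-Akt Ser473 and phospho-ERK Thr202/Tyr204 were probed. Bands were normalized to GAPDH (TrxR, Trx) or β-actin. Three independent experiments were run.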

A549/CDDP [5] = test: Inhibition of ERK phosphorylation in human A549/CDDP cells at 0.6 to 1.2 uM after 24 hrs by Western blot method; format: cell-based; in short: as §2
A549 [6] = test: Inhibition of NFkappaB phosphorylation in human A549 cells at 2.1 to 4.2 uM after 24 hrs by Western blot method; format: cell-based; in short: as §2
[7] = Acute toxicity in ICR mouse assessed as mortality at 200 to 450 mg/kg, ip measured at 1 hr post treatment; format: organism-based; conditions: in vivo; in short: as §1
A549 [8] = test: Induction of apoptosis in human A549 cells assessed as decrease in Bcl2 expression at 2.1 to 4.2 uM after 24 hrs by Western blot method; format: functional, cell-based; in short: as §2
A549/CDDP [9] = test: Antiproliferative activity against human A549/CDDP cells after 72 hrs by MTT assay; format: functional, cell-based
In short: (§3)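 Cells (A549, A549/DDP, SPC-A-1, LTEP-G-2, non-tumor bronchial epithelial HBE) were exposed in triplicate to vehicle or compound for 72 h. MTT (5 mg/mL in PBS) was then added for 4 h, formazan was dissolved in DMSO, and absorbance was read at 570 nm. IC50 values were derived from viability.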

A549/CDDP [10] = test: Effect on ERK expression in human A549/CDDP cells at 0.6 to 1.2 uM after 24 hrs by Western blot method; format: functional, cell-based; in short: as §2
A549/CDDP [11] = test: Effect on NFkappaB expression in human A549/CDDP cells at 0.6 to 1.2 uM after 24 hrs by Western blot method; format: functional, cell-based; in short: as §2
A549/CDDP [12] = test: Decrease in Trx expression in human A549/CDDP cells at 0.6 to 1.2 uM after 24 hrs by Western blot method; format: functional, cell-based; in short: as §2
[13] = Acute toxicity in ICR mouse assessed as survival at 300 mg/kg, ip measured on day 14; format: organism-based; conditions: in vivo; in short: as §1
[14] = biological target: ATP-dependent translocase ABCB1 (Homo sapiens, UniProt P08183); test: Inhibition of P-gp ATPase activity in human A549/CDDP cells at 40 uM by luminescence assay (reference value: 706683 +/- 23554 RLU); format: cell-based
A549 [15] = test: Induction of ROS generation in human A549 cells 2.1 to 4.2 uM after 60 mins by DHE staining-based fluorescence assay; format: functional, cell-based
In short: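 A549 or A549/DDP cells were treated in triplicate for 60 min with vehicle DMSO (0.1%, v/v) or a range of compound concentrations. Cells were stained with dihydroethidium, and intracellular ROS fluorescence was read on a microplate reader at 300 and 610 nm. Three independent experiments were run.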

A549/CDDP [16] = test: Decrease in TrxR expression in human A549/CDDP cells at 0.6 to 1.2 uM after 24 hrs by Western blot method; format: functional, cell-based; in short: as §2
A549 [17] = test: Induction of ROS generation in human A549 cells 2.1 to 4.2 uM after 60 mins by DHE staining-based fluorescence assay in presence of NAC; format: functional, cell-based
A549 [18] = test: Antiproliferative activity against human A549 cells after 72 hrs by MTT assay; format: functional, cell-based; conditions: A549, 72 h; in short: as §3
A549 [19] = test: Decrease in Trx expression in human A549 cells at 2.1 to 4.2 uM after 24 hrs by Western blot method; format: functional, cell-based; in short: as §2
[20] = Acute toxicity in ICR mouse assessed as survival at 250 mg/kg, ip measured on day 14; format: organism-based; conditions: in vivo; in short: as §1
A549/CDDP [21] = test: Induction of apoptosis in human A549/CDDP cells assessed as decrease in Bcl2 expression at 0.6 to 1.2 uM after 24 hrs by Western blot method; format: functional, cell-based; in short: as §2
[22] = Acute toxicity in ICR mouse assessed as mortality at 200 to 450 mg/kg, ip measured on day 4 to 14 post treatment; format: organism-based; conditions: in vivo; in short: as §1
[23] = Toxicity in BALB/c nude mouse xenografted with human A549/CDDP cells assessed as body weight at 20 mg/kg, ip administered daily for 15 consecutive days measured on day 1 (reference value: 19.3 +/- 1.55 g); format: organism-based; conditions: in vivo
[24] = Acute toxicity in ICR mouse assessed as mortality at 450 mg/kg, ip; format: organism-based; conditions: in vivo; in short: as §1
Thioredoxin reductase = Thioredoxin reductase (Homo sapiens, UniProt Q16881+Q9NNW7+Q86VQ6); test: Inhibition of thioredoxin reductase in human A549/CDDP cells by DTNB dye based microplate spectrophotometry; format: cell-based
In short: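 A549 or A549/DDP cells were treated with varying compound concentrations for 24 h, then harvested, homogenized and centrifuged. Protein (50 µg) was reacted in triplicate with NADPH and DTNB in TE buffer at 37 °C for 1 h, and TNB was read at 412 nm. Activity was taken from a purified-TrxR standard curve, and IC50 was derived.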

[25] = Acute toxicity in ip dosed ICR mouse assessed as mortality measured up to 2 weeks; format: organism-based; conditions: in vivo; in short: as §1
[26] = Acute toxicity in ICR mouse assessed as survival at 200 mg/kg, ip measured on day 14; format: organism-based; conditions: in vivo; in short: as §1
A549 [27] = test: Inhibition of ERK phosphorylation in human A549 cells at 2.1 to 4.2 uM after 24 hrs by Western blot method; format: cell-based; in short: as §2
A549 [28] = test: Induction of apoptosis in human A549 cells assessed as increase in Bax expression at 2.1 to 4.2 uM after 24 hrs by Western blot method; format: functional, cell-based; in short: as §2

Sequence of ATP-dependent translocase ABCB1 (P08183 whole entry): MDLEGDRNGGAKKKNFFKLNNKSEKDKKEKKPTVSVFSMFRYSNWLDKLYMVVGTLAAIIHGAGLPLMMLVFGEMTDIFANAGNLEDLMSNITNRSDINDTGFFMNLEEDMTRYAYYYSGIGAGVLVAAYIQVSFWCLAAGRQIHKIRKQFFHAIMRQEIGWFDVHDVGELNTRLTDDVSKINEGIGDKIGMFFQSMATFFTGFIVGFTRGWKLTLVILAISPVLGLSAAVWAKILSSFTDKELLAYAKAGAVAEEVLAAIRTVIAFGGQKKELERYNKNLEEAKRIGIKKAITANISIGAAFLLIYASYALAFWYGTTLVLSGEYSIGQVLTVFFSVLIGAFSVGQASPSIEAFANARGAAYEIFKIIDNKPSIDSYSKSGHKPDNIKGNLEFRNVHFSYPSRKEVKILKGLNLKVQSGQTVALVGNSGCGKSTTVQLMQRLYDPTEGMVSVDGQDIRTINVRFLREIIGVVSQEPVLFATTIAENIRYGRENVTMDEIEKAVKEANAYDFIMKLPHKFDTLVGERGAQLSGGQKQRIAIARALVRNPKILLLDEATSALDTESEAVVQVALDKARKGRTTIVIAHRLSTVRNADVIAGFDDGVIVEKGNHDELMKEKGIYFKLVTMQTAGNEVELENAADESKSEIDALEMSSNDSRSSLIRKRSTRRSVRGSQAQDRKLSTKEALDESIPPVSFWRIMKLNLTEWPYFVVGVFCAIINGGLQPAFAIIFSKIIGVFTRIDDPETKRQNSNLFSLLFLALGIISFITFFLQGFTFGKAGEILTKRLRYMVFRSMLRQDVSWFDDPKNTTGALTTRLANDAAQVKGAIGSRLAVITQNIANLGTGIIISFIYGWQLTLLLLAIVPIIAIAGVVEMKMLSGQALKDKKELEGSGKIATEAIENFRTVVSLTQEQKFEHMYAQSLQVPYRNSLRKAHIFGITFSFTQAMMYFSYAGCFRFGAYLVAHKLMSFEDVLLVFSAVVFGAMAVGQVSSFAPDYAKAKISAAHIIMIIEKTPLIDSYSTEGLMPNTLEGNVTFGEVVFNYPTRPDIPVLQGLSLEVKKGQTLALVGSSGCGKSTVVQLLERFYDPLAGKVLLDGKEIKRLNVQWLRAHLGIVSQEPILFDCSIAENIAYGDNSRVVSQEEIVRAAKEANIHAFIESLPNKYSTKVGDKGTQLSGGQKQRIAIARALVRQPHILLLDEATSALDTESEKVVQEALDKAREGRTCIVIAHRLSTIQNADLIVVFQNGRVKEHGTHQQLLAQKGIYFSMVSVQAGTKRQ

COc1cc(/C=C/C(=O)/C=C/c2nc(C)c(C)nc2C)ccc1O
Activity (A549/CDDP [1]): Active | Activity (A549 [2]): Active | survival at 14 day [3]: 30% | Activity (A549 [4]): Active | inhibition (A549/CDDP [5]): Active | inhibition (A549 [6]): Active | Activity [7]: Non-Toxic | Activity (A549 [8]): Active | pIC50 (A549/CDDP [9]): 6.22 | Activity (A549/CDDP [10]): inactive | Activity (A549/CDDP [11]): inactive | Activity (A549/CDDP [12]): Active | survival at 14 day [13]: 50% | Activity [14]: 761592 RLU | Activity (A549 [15]): Active | Activity (A549/CDDP [16]): Active | Activity (A549 [17]): inactive | pIC50 (A549 [18]): 5.66 | Activity (A549 [19]): Active | survival at 14 day [20]: 60% | Activity (A549/CDDP [21]): Active | Activity [22]: Non-Toxic | Activity [23]: 18.3 g | Activity [24]: Toxic | IC50 (Thioredoxin reductase): 1.22 µM | LD50 at 336 h [25]: 285 mg/kg | survival at 14 day [26]: 90% | inhibition (A549 [27]): Active | Activity (A549 [28]): Active
